Legend:
[1] = biological target: T1, Human rhinovirus A protease (Human rhinovirus sp.) (UniProt Q4U254); assay: Irreversible inhibition of human rhinovirus 3C protease
T1 sequence (whole entry): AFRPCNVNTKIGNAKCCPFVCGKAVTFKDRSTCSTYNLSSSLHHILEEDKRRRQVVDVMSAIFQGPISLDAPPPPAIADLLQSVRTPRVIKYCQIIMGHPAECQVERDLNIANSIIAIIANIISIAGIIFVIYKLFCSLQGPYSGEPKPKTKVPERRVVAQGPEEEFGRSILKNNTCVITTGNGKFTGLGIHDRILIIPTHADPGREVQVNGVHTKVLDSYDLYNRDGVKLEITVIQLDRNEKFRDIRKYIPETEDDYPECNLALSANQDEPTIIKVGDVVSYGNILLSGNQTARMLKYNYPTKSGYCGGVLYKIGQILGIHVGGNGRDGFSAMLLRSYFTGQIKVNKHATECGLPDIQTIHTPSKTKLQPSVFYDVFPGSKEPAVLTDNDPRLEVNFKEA

[2] = The 50% cytotoxic concentration was calculated as the concentration of the drug that decreased the percentage of formazan produced in drug-treated,uninfected cells to 50% of that produced in drug free uninfected cells on serotype 14.; format: functional
[3] = biological target: T1, Human rhinovirus A protease (Human rhinovirus sp.); assay: The EC90 was calculated as the concentration of drug that increased the percentage of formazan production in drug treated, virus infected cells to 50% of that produced by drug free uninfected cells on human rhinovirus 2.; format: functional
[4] = biological target: T1, Human rhinovirus A protease (Human rhinovirus sp.); assay: The EC90 was calculated as the concentration of drug that increased the percentage of formazan production in drug treated, virus infected cells to 50% of that produced by drug free uninfected cells on human rhinovirus 1A.; format: functional
[5] = biological target: Cathepsin B (Homo sapiens) (UniProt P07858); assay: Inhibition of cathepsin B by the compound was measured as % activity of thrombin remaining after 10-15 min at 2 uM
Summary of the method: (§1)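 Purified proteases: human liver cathepsin B, porcine erythrocyte calpain I, human neutrophil elastase, bovine chymotrypsin, human thrombin and bovine trypsin. Each enzyme was incubated with inhibitor for 10-15 min, at 10 µM or at 2 µM where specified. Residual enzyme activity is reported as % remaining.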

[6] = biological target: T2, Calpain-1 catalytic subunit (Homo sapiens) (UniProt P07384); assay: % activity against calpain 1 remaining after 10-15 min at 2 uM; settings: Sus scrofa; summary of the method: as §1
T2 sequence (whole entry): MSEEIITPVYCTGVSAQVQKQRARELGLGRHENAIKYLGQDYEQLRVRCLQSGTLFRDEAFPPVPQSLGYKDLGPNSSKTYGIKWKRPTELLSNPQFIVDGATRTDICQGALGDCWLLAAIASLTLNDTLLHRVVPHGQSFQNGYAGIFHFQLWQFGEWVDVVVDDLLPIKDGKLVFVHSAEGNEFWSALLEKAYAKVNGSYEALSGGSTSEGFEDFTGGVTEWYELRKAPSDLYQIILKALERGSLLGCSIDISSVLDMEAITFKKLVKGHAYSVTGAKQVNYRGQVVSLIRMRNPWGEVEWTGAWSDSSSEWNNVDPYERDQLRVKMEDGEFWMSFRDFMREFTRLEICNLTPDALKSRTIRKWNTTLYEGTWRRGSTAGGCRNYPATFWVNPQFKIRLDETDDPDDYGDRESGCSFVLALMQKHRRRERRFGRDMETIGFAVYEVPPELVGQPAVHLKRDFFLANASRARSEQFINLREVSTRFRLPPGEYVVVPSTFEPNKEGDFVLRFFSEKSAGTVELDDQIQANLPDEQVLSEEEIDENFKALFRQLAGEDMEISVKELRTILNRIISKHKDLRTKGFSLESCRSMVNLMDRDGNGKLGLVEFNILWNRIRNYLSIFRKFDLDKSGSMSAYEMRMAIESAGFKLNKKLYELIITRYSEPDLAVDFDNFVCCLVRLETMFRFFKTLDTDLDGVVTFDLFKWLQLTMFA

[7] = biological target: Chymotrypsinogen A (Bos taurus) (UniProt P00766); assay: Inhibition of Chymotrypsinogen by the compound was measured as % activity of thrombin remaining after 10-15 min at 2 uM; summary of the method: as §1
[8] = biological target: T3, Neutrophil elastase (Homo sapiens) (UniProt P08246); assay: % activity against elastase remaining after 10-15 min at 2 uM; summary of the method: as §1
T3 sequence (whole entry): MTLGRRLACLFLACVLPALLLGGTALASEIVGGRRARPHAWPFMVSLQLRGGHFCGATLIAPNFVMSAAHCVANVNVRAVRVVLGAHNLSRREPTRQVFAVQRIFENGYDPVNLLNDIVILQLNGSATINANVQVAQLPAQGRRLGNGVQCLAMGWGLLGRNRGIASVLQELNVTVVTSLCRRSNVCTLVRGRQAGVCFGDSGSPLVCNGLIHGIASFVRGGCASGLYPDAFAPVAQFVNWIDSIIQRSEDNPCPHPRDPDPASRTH

[9] = Increased percentage of formazan production in drug treated virus infected cells to equal 50% control drug free uninfected cells on serotype 14
[10] = biological target: T4, Serine protease 1 (Bos taurus) (UniProt P00760); assay: Inhibition of trypsin by the compound was measured as % activity of thrombin remaining after 10-15 min at 2 uM; summary of the method: as §1
T4 sequence (whole entry): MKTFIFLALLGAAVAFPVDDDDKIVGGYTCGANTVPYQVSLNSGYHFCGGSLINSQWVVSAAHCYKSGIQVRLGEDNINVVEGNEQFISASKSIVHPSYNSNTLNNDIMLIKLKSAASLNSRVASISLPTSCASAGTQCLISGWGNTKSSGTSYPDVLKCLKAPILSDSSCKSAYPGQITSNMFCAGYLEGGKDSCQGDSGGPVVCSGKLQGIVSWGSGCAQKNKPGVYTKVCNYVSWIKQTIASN

[11] = biological target: Prothrombin (Homo sapiens) (UniProt P00734); assay: Inhibition of thrombin by the compound was measured as % activity of thrombin remaining after 10-15 min at 2 uM; summary of the method: as §1
[12] = biological target: Cathepsin B (Homo sapiens) (UniProt P07858); assay: Inhibition of cathepsin B by the compound was measured as % activity of thrombin remaining after 10-15 min at 10 uM; summary of the method: as §1
[13] = biological target: T3, Neutrophil elastase (Homo sapiens); assay: % activity against elastase remaining after 10-15 min at 10 uM; summary of the method: as §1
[14] = biological target: Prothrombin (Homo sapiens) (UniProt P00734); assay: Inhibition of thrombin by the compound was measured as % activity of thrombin remaining after 10-15 min at 10 uM; summary of the method: as §1
[15] = biological target: T2, Calpain-1 catalytic subunit (Homo sapiens); assay: % activity against calpain 1 remaining after 10-15 min at 10 uM; settings: Sus scrofa; summary of the method: as §1
[16] = biological target: Chymotrypsinogen A (Bos taurus) (UniProt P00766); assay: Inhibition of Chymotrypsinogen by the compound was measured as % activity of thrombin remaining after 10-15 min at 10 uM; summary of the method: as §1
[17] = biological target: T1, Human rhinovirus A protease (Human rhinovirus sp.); assay: The EC90 was calculated as the concentration of drug that increased the percentage of formazan production in drug treated, virus infected cells to 50% of that produced by drug free uninfected cells on human rhinovirus-14.; format: functional
[18] = biological target: T4, Serine protease 1 (Bos taurus); assay: Inhibition of trypsin by the compound was measured as % activity of thrombin remaining after 10-15 min at 10 uM; summary of the method: as §1
[19] = biological target: T1, Human rhinovirus A protease (Human rhinovirus sp.); assay: The EC90 was calculated as the concentration of drug that increased the percentage of formazan production in drug treated, virus infected cells to 50% of that produced by drug free uninfected cells on human rhinovirus-10.; format: functional
[20] = half life towards biological agent (dog plasma); format: ADME, organism-based, Canis lupus familiaris
Summary of the method: (§2)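 Human plasma (CPDA) or heparinized animal plasma, with rat plasma diluted 1:1 in 100 mM phosphate pH 7.4, and buffer controls, n = 3. Compound was added to 25 µM final at 37 °C and sampled periodically over 1 h. Samples were quenched in CH3CN, centrifuged, dried, reconstituted and analysed by reverse-phase HPLC. 1-Naphthyl butyrate was the esterase control.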

[21] = tested on: peptidase; assay: half life towards biological agent (peptidase); format: ADME
Summary of the method: (§3)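 Compound at 25 µM in 100 mM potassium phosphate pH 7.4 was preincubated 5 min at 37 °C. Reaction was started with chymotrypsin (5 units/mL) or porcine intestinal peptidase (0.1 units/mL). Aliquots taken at 0 and 60 min were quenched in CH3CN and centrifuged. Parent was quantified by reverse-phase C8 HPLC with UV at 220 nm. 1-Naphthyl butyrate hydrolysis was the peptidase esterase control.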

[22] = tested on: chymotrypsin; assay: half life towards biological agent (chymotrypsin); format: ADME; summary of the method: as §3
[23] = half life towards biological agent (human plasma); format: ADME, organism-based; summary of the method: as §2
[24] = half life towards biological agent (dithiothreitol 5 mM); format: ADME; settings: dithiothreitol solution
[25] = half life towards biological agent (rat plasma); format: ADME, cell-free; summary of the method: as §2
[26] = biological target: T1, Human rhinovirus A protease (Human rhinovirus sp.); assay: The kobs/[I] value for the irreversible inhibitors was obtained by reaction initiated by addition of 50 nM 3CP,containing 1 uM substrate and varying inhibitor concentrations on serotype 2.

CCOC(=O)/C=C/[C@H](C[C@@H]1CCCNC1=O)NC(=O)[C@H](Cc1ccccc1)NC(=O)[C@H](CC(C)C)NC(=O)OCc1ccccc1
K obs / 1 [1]: 239000 M⁻¹ s⁻¹
CC50 [2]: > 100000 nM

CCOC(=O)/C=C/[C@H](CCC(N)=O)NC(=O)[C@@H](CC(=O)[C@@H](NC(=O)c1cc(C)on1)C(C)C)Cc1ccc(F)cc1
EC90 [3]: 280 nM
EC90 [4]: 630 nM

CCOC(=O)/C=C/[C@H](C[C@@H]1CCCNC1=O)NC(=O)[C@H](Cc1ccc(F)cc1)NC(=O)[C@@H](NC(=O)c1cc(C)on1)C(C)C
K obs / 1 [1]: 900000 M⁻¹ s⁻¹
CC50 [2]: > 100000 nM

CCOC(=O)/C=C/[C@H](CCC(N)=O)NC(=O)[C@H](Cc1ccccc1)NC(=O)[C@H](CC(C)C)NC(=O)OCc1ccccc1
Activity [5]: 39%
Activity [6]: 100%
Activity [7]: 96%
Activity [8]: 92%
EC50 [9]: 540 nM
CC50 [2]: > 320000 nM
Activity [10]: 98%
Activity [11]: 101%

CCOC(=O)/C=C/[C@H](CN1CCNC1=O)NC(=O)[C@H](Cc1ccccc1)NC(=O)[C@H](CC(C)C)NC(=O)OCc1ccccc1
K obs / 1 [1]: 10900 M⁻¹ s⁻¹
CC50 [2]: > 100000 nM

CCOC(=O)/C=C/[C@H](C[C@@H]1CCNC1=O)NC(=O)[C@H](Cc1ccc(F)cc1)NC(=O)[C@@H](NC(=O)c1cc(C)on1)C(C)C
Activity [12]: 96%
EC90 [3]: 50 nM
EC90 [4]: 140 nM
K obs / 1 [1]: 1.5e+06 M⁻¹ s⁻¹
CC50 [2]: > 100000 nM
Activity [13]: 100%
Activity [14]: 103%
Activity [15]: 100%
Activity [16]: 101%
EC90 [17]: 40 nM
Activity [18]: 100%
EC90 [19]: 140 nM

CCOC(=O)/C=C/[C@H](CCC(=O)N(C)C)NC(=O)[C@H](Cc1ccccc1)NC(=O)[C@H](CC(C)C)NC(=O)OCc1ccccc1
CC50 [2]: > 100000 nM

CCOC(=O)/C=C/[C@H](CCC(=O)NC)NC(=O)[C@H](Cc1ccccc1)NC(=O)[C@H](CC(C)C)NC(=O)OCc1ccccc1
CC50 [2]: > 100000 nM

CCOC(=O)/C=C/[C@H](C[C@@H]1CCCNC1=O)NC(=O)[C@@H](CC(=O)[C@@H](NC(=O)c1cc(C)on1)C(C)C)Cc1ccc(F)cc1
K obs / 1 [1]: 500000 M⁻¹ s⁻¹
CC50 [2]: > 100000 nM

CCOC(=O)/C=C/[C@H](C[C@H]1CCNC1=O)NC(=O)[C@H](Cc1ccccc1)NC(=O)[C@H](CC(C)C)NC(=O)OCc1ccccc1
K obs / 1 [1]: 18000 M⁻¹ s⁻¹
CC50 [2]: > 100000 nM

CCOC(=O)/C=C/[C@H](C[C@@H]1CCNC1=O)NC(=O)[C@@H](CC(=O)[C@@H](NC(=O)c1cc(C)on1)C(C)C)Cc1ccc(F)cc1
Activity [12]: 98%
EC90 [3]: 30 nM
EC90 [4]: 41 nM
K obs / 1 [1]: 1.09e+06 M⁻¹ s⁻¹
half-life [20]: > 1 h
CC50 [2]: > 100000 nM
Activity [13]: 99%
Activity [14]: 100%
Activity [15]: 100%
half-life [21]: > 1 h
half-life [22]: > 1 h
half-life [23]: > 1 h
Activity [16]: 100%
half-life [24]: > 0.5 h
EC90 [17]: 20 nM
Activity [18]: 100%
half-life [25]: < 2 min
EC90 [19]: 100 nM

CCOC(=O)/C=C/[C@H](C[C@@H]1CCNC1=O)NC(=O)[C@H](Cc1ccccc1)NC(=O)[C@H](CC(C)C)NC(=O)OCc1ccccc1
K obs / 1 [1]: 257000 M⁻¹ s⁻¹
CC50 [2]: > 100000 nM
K obs / 1 [26]: 31000 M⁻¹ s⁻¹

CCOC(=O)/C=C/[C@H](C[C@@H]1CCNC1=O)NC(=O)[C@H](Cc1ccc(F)cc1)NC(=O)[C@@H](NC(=O)c1cc(C)on1)C(C)(C)C
Activity [12]: 81%
K obs / 1 [1]: 980000 M⁻¹ s⁻¹
CC50 [2]: > 100000 nM
Activity [13]: 96%
Activity [14]: 101%
Activity [15]: 100%
Activity [16]: 97%
Activity [18]: 95%

CCOC(=O)/C=C/[C@H](C[C@@H]1CCNC1=O)NC(=O)[C@H](Cc1ccccc1)NC(=O)[C@@H](NC(=O)OCc1ccccc1)C(C)C
K obs / 1 [1]: 500000 M⁻¹ s⁻¹
CC50 [2]: > 100000 nM
